# pIC50, pKi: −log10 of the molar value.
# Target: D(2) dopamine receptor (Homo sapiens, UniProt P14416)
# Assay: Displacement of [3H]spiperone from human cloned dopamine D2 receptor
# D(2) dopamine receptor, sequence (P14416 whole entry): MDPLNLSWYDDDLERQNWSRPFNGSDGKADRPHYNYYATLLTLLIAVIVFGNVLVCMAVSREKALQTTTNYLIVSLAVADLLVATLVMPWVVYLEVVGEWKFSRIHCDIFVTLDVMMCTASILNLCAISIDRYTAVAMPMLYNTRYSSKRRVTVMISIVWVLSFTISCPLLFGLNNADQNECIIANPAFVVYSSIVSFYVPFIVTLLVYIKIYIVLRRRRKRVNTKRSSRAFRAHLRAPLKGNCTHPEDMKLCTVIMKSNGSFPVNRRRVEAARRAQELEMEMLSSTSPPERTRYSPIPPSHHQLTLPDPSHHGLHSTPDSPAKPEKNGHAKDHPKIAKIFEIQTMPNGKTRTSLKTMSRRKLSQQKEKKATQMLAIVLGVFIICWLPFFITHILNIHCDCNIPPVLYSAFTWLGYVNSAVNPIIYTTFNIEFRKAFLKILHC
row,pKi,Compound
1,< 5.00,CC1(c2cccc(O)c2)C(=O)Nc2cc(Cl)cc(Cl)c2C1=O (stereo not drawn)
2,< 5.00,CC1(c2ccccc2)C(=O)Nc2cc(Cl)cc(Cl)c2C1=O (racemic)
3,< 5.00,CC1(c2cccc(OCc3ccccc3)c2)C(=O)Nc2cc(Cl)cc(Cl)c2C1=O (stereo not drawn)
4,6.34,COc1ccc(NS(=O)(=O)c2sc3ccc(Cl)cc3c2C)cc1N1CCNCC1
5,< 5.00,CC1(c2ccc(O)cc2)C(=O)Nc2cc(Cl)cc(Cl)c2C1=O (stereo not drawn)

# Target: T1, 5-hydroxytryptamine receptor 1A (Homo sapiens, UniProt P08908)
# T1 sequence (P08908 whole entry): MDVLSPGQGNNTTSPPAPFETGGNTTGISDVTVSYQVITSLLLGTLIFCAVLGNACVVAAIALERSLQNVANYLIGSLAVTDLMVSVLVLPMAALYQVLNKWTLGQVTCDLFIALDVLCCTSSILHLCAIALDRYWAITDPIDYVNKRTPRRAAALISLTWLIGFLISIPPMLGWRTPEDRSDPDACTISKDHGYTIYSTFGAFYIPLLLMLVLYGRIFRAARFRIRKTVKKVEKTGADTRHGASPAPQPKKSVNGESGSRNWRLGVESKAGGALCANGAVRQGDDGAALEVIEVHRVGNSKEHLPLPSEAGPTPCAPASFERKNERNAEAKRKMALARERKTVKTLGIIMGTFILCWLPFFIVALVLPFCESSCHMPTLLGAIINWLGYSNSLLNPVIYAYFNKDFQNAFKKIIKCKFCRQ
# Assay: Displacement of [3H]8-OH-DPAT from human cloned 5HT1A receptor
row,pKi,Compound
1,< 5.00,CC1(c2cccc(O)c2)C(=O)Nc2cc(Cl)cc(Cl)c2C1=O (stereo not drawn)
2,< 5.00,CC1(c2ccccc2)C(=O)Nc2cc(Cl)cc(Cl)c2C1=O (racemic)
3,6.77,CC1(c2cccc(OCc3ccccc3)c2)C(=O)Nc2cc(Cl)cc(Cl)c2C1=O (stereo not drawn)
4,< 5.00,CC1(c2ccc(O)cc2)C(=O)Nc2cc(Cl)cc(Cl)c2C1=O (stereo not drawn)

# Target: T2, 5-hydroxytryptamine receptor 2C (Homo sapiens, UniProt P28335)
# T2 sequence (P28335 whole entry): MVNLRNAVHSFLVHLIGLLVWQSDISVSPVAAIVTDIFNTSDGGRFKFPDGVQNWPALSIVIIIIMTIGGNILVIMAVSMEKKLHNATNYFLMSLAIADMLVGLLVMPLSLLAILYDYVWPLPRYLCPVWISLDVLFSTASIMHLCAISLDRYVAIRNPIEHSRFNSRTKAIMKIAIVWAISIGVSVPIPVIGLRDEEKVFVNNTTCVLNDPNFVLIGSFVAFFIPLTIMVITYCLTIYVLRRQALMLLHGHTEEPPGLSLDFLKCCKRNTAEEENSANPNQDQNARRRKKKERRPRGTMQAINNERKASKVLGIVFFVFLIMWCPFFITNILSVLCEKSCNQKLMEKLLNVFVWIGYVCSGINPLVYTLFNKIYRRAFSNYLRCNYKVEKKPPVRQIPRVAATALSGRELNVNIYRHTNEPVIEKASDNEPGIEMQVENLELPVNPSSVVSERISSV
# Assay: Displacement of [3H]mesulergine from human cloned 5HT2C receptor
row,pKi,Compound
1,< 5.00,CC1(c2cccc(O)c2)C(=O)Nc2cc(Cl)cc(Cl)c2C1=O (stereo not drawn)
2,< 5.00,CC1(c2ccccc2)C(=O)Nc2cc(Cl)cc(Cl)c2C1=O (racemic)
3,< 5.00,CC1(c2cccc(OCc3ccccc3)c2)C(=O)Nc2cc(Cl)cc(Cl)c2C1=O (stereo not drawn)
4,6.28,COc1ccc(NS(=O)(=O)c2sc3ccc(Cl)cc3c2C)cc1N1CCNCC1
5,< 5.00,CC1(c2ccc(O)cc2)C(=O)Nc2cc(Cl)cc(Cl)c2C1=O (stereo not drawn)

# Target: 5-hydroxytryptamine receptor 2A (Homo sapiens, UniProt P28223)
# Sequence (P28223 whole entry): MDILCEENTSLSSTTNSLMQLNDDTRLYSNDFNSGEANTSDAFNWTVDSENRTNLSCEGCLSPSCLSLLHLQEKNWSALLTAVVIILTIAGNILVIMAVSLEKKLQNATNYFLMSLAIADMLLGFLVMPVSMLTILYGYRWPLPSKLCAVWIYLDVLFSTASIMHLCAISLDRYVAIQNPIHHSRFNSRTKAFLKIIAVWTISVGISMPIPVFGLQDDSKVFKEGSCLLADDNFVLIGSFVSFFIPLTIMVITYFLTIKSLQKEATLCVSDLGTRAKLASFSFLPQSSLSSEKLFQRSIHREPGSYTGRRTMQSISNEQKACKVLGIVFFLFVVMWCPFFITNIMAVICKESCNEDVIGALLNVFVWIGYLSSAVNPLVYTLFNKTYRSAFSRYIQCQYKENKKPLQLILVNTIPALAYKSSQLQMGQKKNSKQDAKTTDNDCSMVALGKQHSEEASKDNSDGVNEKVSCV
# Assay: Displacement of [3H]ketanserin from human cloned 5HT2A receptor
row,pKi,Compound
1,< 5.00,CC1(c2cccc(O)c2)C(=O)Nc2cc(Cl)cc(Cl)c2C1=O (stereo not drawn)
2,< 5.00,CC1(c2ccccc2)C(=O)Nc2cc(Cl)cc(Cl)c2C1=O (racemic)
3,6.14,CC1(c2cccc(OCc3ccccc3)c2)C(=O)Nc2cc(Cl)cc(Cl)c2C1=O (stereo not drawn)
4,5.76,COc1ccc(NS(=O)(=O)c2sc3ccc(Cl)cc3c2C)cc1N1CCNCC1
5,< 5.00,CC1(c2ccc(O)cc2)C(=O)Nc2cc(Cl)cc(Cl)c2C1=O (stereo not drawn)

# Target: 5-hydroxytryptamine receptor 7 (Homo sapiens, UniProt P34969)
# Sequence (P34969 whole entry): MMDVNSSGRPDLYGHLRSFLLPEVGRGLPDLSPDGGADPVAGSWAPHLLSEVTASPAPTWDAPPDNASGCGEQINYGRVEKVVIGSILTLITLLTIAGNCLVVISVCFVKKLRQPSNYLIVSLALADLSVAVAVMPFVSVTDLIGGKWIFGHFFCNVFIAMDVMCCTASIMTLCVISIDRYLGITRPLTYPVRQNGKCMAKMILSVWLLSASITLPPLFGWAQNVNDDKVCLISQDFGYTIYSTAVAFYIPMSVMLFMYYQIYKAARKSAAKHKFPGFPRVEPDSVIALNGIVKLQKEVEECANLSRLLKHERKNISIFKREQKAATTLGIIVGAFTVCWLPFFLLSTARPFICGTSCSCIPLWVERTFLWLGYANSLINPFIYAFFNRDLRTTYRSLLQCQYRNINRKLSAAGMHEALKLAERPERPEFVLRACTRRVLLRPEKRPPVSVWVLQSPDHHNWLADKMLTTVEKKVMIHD
# Assay: Displacement of [3H]LSD from human cloned 5HT7 receptor
row,pKi,Compound
1,< 5.00,CC1(c2cccc(O)c2)C(=O)Nc2cc(Cl)cc(Cl)c2C1=O (stereo not drawn)
2,< 5.00,CC1(c2ccccc2)C(=O)Nc2cc(Cl)cc(Cl)c2C1=O (racemic)
3,6.22,CC1(c2cccc(OCc3ccccc3)c2)C(=O)Nc2cc(Cl)cc(Cl)c2C1=O (stereo not drawn)
4,< 5.00,CC1(c2ccc(O)cc2)C(=O)Nc2cc(Cl)cc(Cl)c2C1=O (stereo not drawn)

# Target: D(3) dopamine receptor (Homo sapiens, UniProt P35462)
# Sequence (P35462 whole entry): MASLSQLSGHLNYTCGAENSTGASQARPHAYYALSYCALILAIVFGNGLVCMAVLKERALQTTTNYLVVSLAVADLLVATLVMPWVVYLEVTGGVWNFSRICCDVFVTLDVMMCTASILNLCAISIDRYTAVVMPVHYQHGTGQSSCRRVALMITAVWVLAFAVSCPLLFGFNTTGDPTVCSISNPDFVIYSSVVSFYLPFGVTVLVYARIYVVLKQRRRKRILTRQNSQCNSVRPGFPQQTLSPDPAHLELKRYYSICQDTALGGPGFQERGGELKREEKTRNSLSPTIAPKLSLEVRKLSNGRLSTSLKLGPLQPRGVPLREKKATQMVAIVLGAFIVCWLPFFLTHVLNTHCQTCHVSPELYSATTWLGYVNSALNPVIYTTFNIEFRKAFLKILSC
# Assay: Displacement of [3H]spiperone from human cloned dopamine D3 receptor
row,pKi,Compound
1,< 5.00,CC1(c2cccc(O)c2)C(=O)Nc2cc(Cl)cc(Cl)c2C1=O (stereo not drawn)
2,< 5.00,CC1(c2ccccc2)C(=O)Nc2cc(Cl)cc(Cl)c2C1=O (racemic)
3,< 5.00,CC1(c2cccc(OCc3ccccc3)c2)C(=O)Nc2cc(Cl)cc(Cl)c2C1=O (stereo not drawn)
4,< 5.00,CC1(c2ccc(O)cc2)C(=O)Nc2cc(Cl)cc(Cl)c2C1=O (stereo not drawn)

# Target: T3, 5-hydroxytryptamine receptor 6 (Homo sapiens, UniProt P50406)
# T3 sequence (P50406 whole entry): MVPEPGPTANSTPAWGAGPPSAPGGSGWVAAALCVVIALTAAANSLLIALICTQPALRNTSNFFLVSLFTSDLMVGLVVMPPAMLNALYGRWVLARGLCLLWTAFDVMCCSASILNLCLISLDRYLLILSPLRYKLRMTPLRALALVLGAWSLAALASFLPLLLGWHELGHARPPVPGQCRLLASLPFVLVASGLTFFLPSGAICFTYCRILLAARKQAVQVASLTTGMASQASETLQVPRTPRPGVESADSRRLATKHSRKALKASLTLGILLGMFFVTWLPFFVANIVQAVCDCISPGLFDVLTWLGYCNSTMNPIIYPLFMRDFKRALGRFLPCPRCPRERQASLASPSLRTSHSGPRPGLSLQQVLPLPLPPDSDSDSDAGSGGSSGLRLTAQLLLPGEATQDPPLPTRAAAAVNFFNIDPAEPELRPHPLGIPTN
# Assay: Displacement of [3H]LSD from human cloned 5HT6 receptor expressed in HEK293 cells
# Format: cell-based
row,Compound,pKi
1,CCN(CC)c1ccc(C2(C)C(=O)Nc3cc(Cl)cc(Cl)c3C2=O)cc1 (stereo not drawn),8.04
2,CC1(c2cccc(O)c2)C(=O)Nc2cc(Cl)cc(Cl)c2C1=O (stereo not drawn),7.52
3,CC1(c2ccccc2)C(=O)Nc2cc(Cl)ccc2C1=O (stereo not drawn),< 6.00
4,CNc1cc(NS(=O)(=O)c2ccc(N)cc2)cc(NC)n1,6.29
5,CC1(c2ccccc2)C(=O)Nc2cc(Cl)cc(Cl)c2C1=O (racemic),7.26
6,COc1cc(Br)c2c(c1)NC(=O)C(C)(c1ccccc1)C2=O (stereo not drawn),7.14
7,CC1(c2ccccc2)C(=O)Nc2ccccc2C1=O (stereo not drawn),< 6.00
8,CC1(c2ccc(O)c([N+](=O)[O-])c2)C(=O)Nc2cc(Cl)cc(Cl)c2C1=O (stereo not drawn),< 6.00
9,CCNc1ccc(C2(C)C(=O)Nc3cc(Cl)cc(Cl)c3C2=O)cc1 (stereo not drawn),7.55
10,CC1(c2ccccc2)C(=O)Nc2cc(Cl)c(Cl)cc2C1=O (stereo not drawn),< 6.00
11,COc1cc(Cl)c2c(c1)NC(=O)C(C)(c1ccccc1)C2=O (stereo not drawn),6.46
12,CC1(c2ccc(O)c(Br)c2)C(=O)Nc2cc(Cl)cc(Cl)c2C1=O (stereo not drawn),7.11
13,CC1(c2ccccc2)C(=O)Nc2cc(Br)cc(Br)c2C1=O (stereo not drawn),6.71
14,CN(C)c1cc(Cl)c2c(c1)NC(=O)C(C)(c1ccccc1)C2=O (stereo not drawn),6.15
15,COc1cc2c(c(OC)c1)C(=O)C(C)(c1ccccc1)C(=O)N2 (stereo not drawn),6.14
16,CC1(c2cccc(OCc3ccccc3)c2)C(=O)Nc2cc(Cl)cc(Cl)c2C1=O (stereo not drawn),7.08
17,CC1(c2ccccc2)C(=O)Nc2c(Br)cc(Br)cc2C1=O (stereo not drawn),< 6.00
18,COc1ccc(C2(C)C(=O)Nc3cc(Cl)cc(Cl)c3C2=O)cc1[N+](=O)[O-] (stereo not drawn),< 6.00
19,CC1(c2ccc(OCc3ccccc3)c(Br)c2)C(=O)Nc2cc(Cl)cc(Cl)c2C1=O (stereo not drawn),< 6.00

# Now from value to molecule:
row,pKi,Compound
1,6.52,CC1(c2ccc(Br)cc2)C(=O)Nc2cc(Cl)cc(Cl)c2C1=O (stereo not drawn)
2,6.53,COc1ccc([C@]2(C)C(=O)Nc3cc(Cl)cc(Cl)c3C2=O)cc1
3,6.81,CC1(c2ccc(N)cc2)C(=O)Nc2cc(Cl)cc(Cl)c2C1=O (stereo not drawn)
4,6.06,CC1(c2ccc(Cl)cc2)C(=O)Nc2cc(Cl)cc(Cl)c2C1=O (stereo not drawn)
5,6.05,COc1ccc([C@@]2(C)C(=O)Nc3cc(Cl)cc(Cl)c3C2=O)cc1
6,6.83,COc1ccc(C2(C)C(=O)Nc3cc(Cl)cc(Cl)c3C2=O)cc1 (stereo not drawn)
7,6.46,CN(C)c1ccc(C2(C)C(=O)Nc3cc(Cl)cc(Cl)c3C2=O)cc1 (stereo not drawn)
8,6.02,CC1(c2ccc(I)cc2)C(=O)Nc2cc(Cl)cc(Cl)c2C1=O (stereo not drawn)
9,< 6.00,CC1(c2ccc([N+](=O)[O-])cc2)C(=O)Nc2cc(Cl)cc(Cl)c2C1=O (stereo not drawn)
10,6.59,CNc1ccc(C2(C)C(=O)Nc3cc(Cl)cc(Cl)c3C2=O)cc1 (stereo not drawn)
11,7.91,CC1(c2ccc(O)cc2)C(=O)Nc2cc(Cl)cc(Cl)c2C1=O (stereo not drawn)

# Target: D(1A) dopamine receptor (Homo sapiens, UniProt P21728)
# Sequence (P21728 whole entry): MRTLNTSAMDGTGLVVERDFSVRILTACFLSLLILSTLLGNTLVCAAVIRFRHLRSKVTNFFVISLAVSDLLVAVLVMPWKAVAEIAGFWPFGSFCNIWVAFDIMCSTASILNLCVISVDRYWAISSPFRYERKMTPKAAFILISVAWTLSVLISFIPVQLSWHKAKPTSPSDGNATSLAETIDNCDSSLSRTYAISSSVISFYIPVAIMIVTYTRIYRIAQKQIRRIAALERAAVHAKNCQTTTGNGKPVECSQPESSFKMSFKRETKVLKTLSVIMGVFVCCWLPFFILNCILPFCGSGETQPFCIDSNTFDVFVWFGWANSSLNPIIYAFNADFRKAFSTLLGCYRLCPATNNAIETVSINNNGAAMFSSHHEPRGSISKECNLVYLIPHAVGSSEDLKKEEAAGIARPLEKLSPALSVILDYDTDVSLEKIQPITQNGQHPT
# Assay: Displacement of [3H]SCH-23390 from human cloned dopamine D1 receptor
row,pKi,Compound
1,5.74,CC1(c2cccc(O)c2)C(=O)Nc2cc(Cl)cc(Cl)c2C1=O (stereo not drawn)
2,< 5.00,CC1(c2ccccc2)C(=O)Nc2cc(Cl)cc(Cl)c2C1=O (racemic)
3,6.92,CC1(c2cccc(OCc3ccccc3)c2)C(=O)Nc2cc(Cl)cc(Cl)c2C1=O (stereo not drawn)
4,6.92,COc1ccc(NS(=O)(=O)c2sc3ccc(Cl)cc3c2C)cc1N1CCNCC1
5,< 5.00,CC1(c2ccc(O)cc2)C(=O)Nc2cc(Cl)cc(Cl)c2C1=O (stereo not drawn)

# Target: T4, D(4) dopamine receptor (Homo sapiens, UniProt P21917)
# T4 sequence (P21917 whole entry): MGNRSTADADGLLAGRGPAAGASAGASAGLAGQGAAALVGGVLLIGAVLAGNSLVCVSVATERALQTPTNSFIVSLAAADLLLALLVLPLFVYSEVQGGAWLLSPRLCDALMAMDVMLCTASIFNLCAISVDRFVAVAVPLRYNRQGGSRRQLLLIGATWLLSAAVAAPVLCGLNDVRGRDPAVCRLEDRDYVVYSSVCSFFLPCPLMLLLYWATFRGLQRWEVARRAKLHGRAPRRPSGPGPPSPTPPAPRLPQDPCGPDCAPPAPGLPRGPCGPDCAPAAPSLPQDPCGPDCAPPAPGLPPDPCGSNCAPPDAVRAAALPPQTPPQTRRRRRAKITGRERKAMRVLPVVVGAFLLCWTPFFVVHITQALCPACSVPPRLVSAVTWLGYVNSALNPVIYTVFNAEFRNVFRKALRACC
# Assay: Displacement of [3H]spiperone from human cloned dopamine D4 receptor
row,pKi,Compound
1,< 5.00,CC1(c2cccc(O)c2)C(=O)Nc2cc(Cl)cc(Cl)c2C1=O (stereo not drawn)
2,< 5.00,CC1(c2ccccc2)C(=O)Nc2cc(Cl)cc(Cl)c2C1=O (racemic)
3,< 5.00,CC1(c2cccc(OCc3ccccc3)c2)C(=O)Nc2cc(Cl)cc(Cl)c2C1=O (stereo not drawn)
4,6.89,COc1ccc(NS(=O)(=O)c2sc3ccc(Cl)cc3c2C)cc1N1CCNCC1
5,< 5.00,CC1(c2ccc(O)cc2)C(=O)Nc2cc(Cl)cc(Cl)c2C1=O (stereo not drawn)

# Target: T3, 5-hydroxytryptamine receptor 6
# Assay: Antagonist activity at human cloned 5HT6 receptor expressed in HeLa cells assessed as inhibition of 5-HT-stimulated cAMP accumulation after 20 mins by enzyme-immunoassay
# Format: functional, cell-based
# In short: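 […] and test compounds were added to HBSS (pH 7.4) containing 1 mM MgCl₂, 1 mM CaCl₂ and 1-methyl-3-isobutylxanthine (IBMX) at 100. After 20 min at 37 °C, intracellular cAMP was measured by enzyme immunoassay. Compounds that inhibited 5-HT-stimulated cAMP accumulation were classed as antagonists.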
row,pIC50,Compound
1,6.21,CC1(c2ccc(O)cc2)C(=O)Nc2cc(Cl)cc(Cl)c2C1=O (stereo not drawn)
